Assay results: publication PMC3755449 (Nature communications, 2013)
Where a name gives a salt, the structure may show the parent alone.

B1: Untagged RON2L peptide (peptide)
peptide: DITQQAKDIGAGPVASCFTTRMSPPQQICLNSVVNTALSTSTQSAMK

Experiments:
[1] = tested on: P. falciparum clone FVO merozoites invading RBCs; assay: Invasion assay using purified invasive merozoites; format: cell-based, Plasmodium falciparum; conditions: 25 and 50 μM
Method in brief: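 Merozoites come from an FVO line selected for prolonged free-merozoite survival. Synchronized schizonts are gradient-purified, ruptured 3 hr at 37°C, and merozoites are filtered twice through 1.2 μm. About 5×10⁷ merozoites are gassed with 2.5×10⁷ pre-warmed RBCs and a range of compound concentrations for 3–4 hr at 37°C. Free merozoites are removed at 50 g for 7 min. Rings are counted by SYBR green/MitoTracker flow cytometry; IC50 by nonlinear regression.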

[2] = tested on: schizont-infected RBCs (FVO clone); assay: Schizont rupture assay; format: cell-based, Plasmodium falciparum; conditions: 30 μM
[3] = tested on: AMA1 secretion onto merozoite surface; assay: IFA of AMA1 secretion from micronemes; format: cell-based, Plasmodium falciparum; conditions: non-permeabilizing IFA, 60 μM
Method in brief: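 Schizonts rupture with or without test compound (60 μM) present beforehand. Released merozoites are probed with polyclonal anti-AMA1 antibodies by immunofluorescence under non-permeabilizing conditions to assess surface AMA1.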

[4] = target: Recombinant, his-tagged AMA1 (apical membrane antigen 1), 3D7 allele (Plasmodium falciparum (3D7 allele)) (UniProt Q7KQK5); assay: AlphaScreen or HTRF

| Molecule | inhibition of merozoite invasion [1] | merozoite release from schizont-infected RBCs [2] | AMA1 secretion from micronemes [3] | IC50 [4] [nM] |
| --- | --- | --- | --- | --- |
| CN(C)CCCN1c2ccccc2C(C)(C)c2ccccc21 [NCGC00014044, Dimetacrine] | inhibited merozoite invasion | not affected |  |  |
| Clc1cccc(C(c2ccc3[nH]cnc3c2)n2ccnc2)c1 (stereo not drawn) [NCGC00181034, Liarozole hydrochloride] | inhibited merozoite invasion | not affected | not affected |  |
| B1 |  |  |  | 100 |
